Published values gathered from unrelated publications.
Lines come from different studies, so protocols differ.
Target: Dual specificity protein kinase CLK2 (CLK2, Homo sapiens, UniProt P49760)

Compound	read-out	action	technique	concentration	quantity	result
Nc1ncc(-c2nc(N3CCOCC3)nc(N3CCOCC3)n2)c(C(F)F)n1	binding		competition with immobilised ligand	10 µM	remaining binding	41%
Cn1cc(-c2cccc(N3CCc4c(sc5c4CC(C)(C)C5)C3=O)c2CO)cc(Nc2ccncn2)c1=O	enzyme activity	inhibitor		1 µM	inhibition	4%
COc1ncccc1-c1cnn2ccc(N3CCN(C(=O)OC(C)C)CC3)nc12	binding		competition with immobilised ligand	1 µM	remaining binding	100%
COc1cc(Nc2ncc(F)c(Nc3ccc4c(n3)NC(=O)C(C)(C)O4)n2)cc(OC)c1OC	binding		competition with immobilised ligand	10 µM	inhibition	84%
O=c1[nH]c2ccccc2n1C1CCN(Cc2ccc(-c3[nH]c4cc5ncnc5cc4nc3-c3ccccc3)cc2)CC1	cell-free assay			0.5 µM	remaining signal	114%
Cn1cncc1[C@@](O)(COc1ccc(C#N)cc1-c1ccc(OC(F)(F)F)cc1)c1ccc(C#N)cc1	cell-free assay		competition with immobilised ligand	1 µM	remaining binding	90%
Cc1nn(C)cc1-c1nc2c(N3CCN(Cc4ccc(Cl)cc4)CC3)c(Cl)cnc2[nH]1	binding		competition with immobilised ligand	1 µM	remaining binding	77%
CC(C)(C)c1cc(C=C(C#N)C#N)cc(Br)c1O	enzyme activity	inhibitor		0.5 µM	remaining activity	104%
Cn1cc(-c2cc(F)cc(N3CCn4c(cc5c4CCCC5)C3=O)c2CO)cc(Nc2ccc(N3CCN(C4COC4)CC3)cn2)c1=O	enzyme activity	inhibitor		0.1 µM	inhibition	7%
C#Cc1n[nH]c2c(-c3cn([C@@H](C)c4ccccn4)c(=O)[nH]c3=O)cc(F)cc12	enzyme activity	inhibitor		0.1 µM	inhibition	7.4%
N#CC1(c2ccccn2)CCN(Cc2cc(C(=O)O)c(=O)n3ccccc23)CC1	cell-free assay		competition with immobilised ligand	1 µM	remaining binding	100%
